Data on three compounds can be found in ChEMBL document CHEMBL6134855, “Peptidomimetics Activating the Proteasome: A New Perspective for Parkinson's Treatment” (J Med Chem, 2025).

Each structure is given as a SMILES string. Calls of active or inactive are those of the source. The rule behind the calls is not given here. Where a SMILES comes first, the peptide text is derived from it. [ ]: non-standard residue; d: D form. NMeR = CN[C@@H](CCCNC(=N)N)C(=O)O; NMeS = CN[C@@H](CO)C(=O)O Bounds are passed on as bounds.

Data set [1] has as its system Hippocampal neuron. The data set is described as follows: Neuroprotective activity in mouse Hippocampal neuron cells assessed as decrease in Lewy body-like aggregates at 0.5 to 2.5 uM pretreated with alpha-synuclein followed by compound addition measured after 7 days by immunostaining analysis. In kind it is functional, cell-based. The settings on record: dose 0.5-2.5 µM, time 7.0 day. In short, it runs like this:
(§1)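 E16.0 mouse hippocampal neurons, 25,000 per well, poly-L-lysine coated, Neurobasal/B27. Day 8: sonicated mouse α-synuclein PFFs added (2.5 μg/mL final; PBS for controls). Modulator (0.5 or 2.5 μM) added 1 h later. Day 15: PFA fixation; immunostaining for pS129-αsyn and NeuN plus DAPI; automated imaging. 3 biological, 9–11 technical replicates.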

In data set [2] the test system is Hippocampal neuron. Description: Neuroprotective activity in mouse Hippocampal neuron cells assessed as increase in cell number at 0.5 to 5 uM pretreated with preformed fibrils followed by compound treatment measured after 7 days by DAPI staining/NeuN protein immunostaining analysis. In kind it is functional, cell-based. Conditions: dose 0.5-5 µM, time 7.0 day.

In data set [3] the test system is Hippocampal neuron. Description: Activation of 20S proteasome in mouse Hippocampal neuron cells assessed as reduction in alpha-synuclein aggregation measured after 7 days by DAPI staining based immunofluorescence analysis. Format: cell-based. The settings on record: filed as activator, dose 0.5-5 µM, time 7.0 day.
Data set [4] is described as follows: Cytotoxicity in HEK293T cells assessed as cell viability at 100 uM incubated for 24 hrs by MTT assay relative to control. In kind it is toxicity, cell-based, HEK-293T. The settings on record: human, read-out: Activity. In short, it runs like this: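 HEK293T cells grown in complete medium for 2 days, then the medium was replaced with compound at 1, 10, 25, 50 or 100 μM for 24 h. MTT was added, formazan dissolved in DMSO, and absorbance read at 570 nm. Mean of three biological replicates, compared with untreated control.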
In general terms: Formazan colour is commonly taken as a measure of viable cells.

For a further data set, the system named is Primary cortical neuron. The data set is described as follows: Activation of 20S proteasome in mouse Primary cortical neuron cells assessed as reduction in alpha-synuclein level at 2.5 uM incubated for 7 days. In kind it is cell-based. The settings on record: filed as activator, time 7.0 day. In short, it runs like this: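 E16–E17 CD1 mouse cortical neurons cultured in Neurobasal A with B-27 and GlutaMAX. Treated at DIV7 with 2.5 μM activator for 7 days; lysed at DIV14, protein by BCA. α-Synuclein quantified by Simple Western Jess automated immunoblot with total-protein normalization. n = 3 biological replicates.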

The subject of data set [5] is HEK-293T. Description: Cytotoxicity against HEK293T cells assessed as cell viability at 10 uM measured after 3 hrs by Hoechst 33342 staining based analysis. In kind it is toxicity. Conditions: human. In a few lines: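 HEK293T cells in DMEM/10% FBS, seeded 3 × 10^4 per well and grown 48 h, then given 10 μM NBD-labelled modulators for 3 h. Hoechst 33342 added for the final 30 min. Cells washed with PBS and imaged by fluorescence microscopy (NBD and Hoechst channels). Three independent replicates.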

Data set [6] can be described thus: Proteolytic stability of compound in human plasma assessed as protease-mediated degradation by measuring compound remaining at 200 uM incubated for 30 mins by UHPLC analysis. Format: ADME, cell-free. Conditions: read-out: Stability. In a few lines:
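Compound (200 μM final, dissolved in water) incubated in human serum at 37 °C for 30 min. Samples every 5 min quenched 1:1 with 6% TCA and centrifuged. Supernatant analysed by UHPLC (UV 223 nm) for intact compound; cleavage sites identified by MS.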

Data set [7] concerns Hippocampal neuron. Description: Neuroprotective activity in mouse Hippocampal neuron cells assessed as neuron viability at 0.5 to 2.5 uM pretreated with alpha-synuclein followed by compound addition measured after 7 days by immunostaining analysis. In kind it is functional, cell-based. Conditions: dose 0.5-2.5 µM, time 7.0 day. In short, it runs like this:
as §1

Data set [8] has as its system HEK-293T. The data set is described as follows: Cytotoxicity in HEK293T cells assessed as cell viability at 1 to 10 uM incubated for 24 hrs by MTT assay relative to control. Format: toxicity, cell-based. Conditions: human, dose 1-10 µM. In a few lines: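 HEK293T cells grown 2 days, then medium replaced with compound at 1, 10, 25, 50 or 100 μM for 24 h. MTT added, formazan dissolved in DMSO, absorbance read at 570 nm. Mean of three biological replicates vs control, one-way ANOVA.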

Data set [9] in a line: Permeability of compound in PBS incubated for 22 hrs by PAMPA-BBB assay. In kind it is ADME. In a few lines: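 PAMPA-BBB with a 2% porcine brain lipid membrane. Compounds were diluted from 10 mM aqueous stocks to 500 μM in 0.1 M PBS containing 5% DMSO and incubated 22 h at 37 °C with shaking at 250 rpm. Read-out was fluorescence after reaction with 0.02% fluorescamine (absorbance at 290 nm for propranolol). Pe calculated as linear permeation velocity. Three biological replicates.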
In general terms: The PAMPA barrier holds no transporters, so it reflects passive diffusion.

Data set [10] deals with T1, 20S proteasome (Homo sapiens) (UniProt P49721+P20618+P28074+P28062+P28065+P28072+P25786+P25787+P25788+P25789+P28066+P60900+O14818+Q8TAA3+P40306+A5LHX3+P49720+P28070+Q99436). Description: Activation of 20S proteasome chymotrypsin-like activity in HEK293T cell lysate using Suc-LLVY-AMC as substrate assessed as fold increase in activity at 5 uM by fluorescence based analysis relative to control. Format: subcellular. Conditions: filed as activator. In a few lines: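 Chymotrypsin-like activity read with Suc-LLVY-AMC. 1 μM bortezomib as negative control. Fold activity vs vehicle control; at least three independent replicates, one-way ANOVA with Tukey.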

Data set [11] has as its target T1, 20S proteasome (Homo sapiens). Description: Activation of human 20S proteasome assessed as tau degradation at 10 uM by SDS-PAGE analysis relative to control. The settings on record: filed as activator, time 1.5 hrs. Format: protein-complex assay.
For data set [12] the target is unchanged. The data set is described as follows: Activation of human 20S proteasome assessed as alpha-synuclein degradation by measuring residual activity at 10 uM by SDS-PAGE analysis relative to control. In kind it is protein-complex assay. The settings on record: filed as activator, time 1.5 hrs.
The target is the same in data set [13]. The data set is described as follows: Activation of human erythrocyte-derived 20S proteasome trypsin-like activity using Boc-LRR-AMC as substrate at 0.5 to 10 uM measured every two mins for 60 mins by fluorescence based analysis. The settings on record: filed as activator, dose 0.5-10 µM.
Data set [14] shares this target. The data set is described as follows: Activation of human erythrocyte-derived 20S proteasome chymotrypsin-like activity using Suc-LLVY-AMC as substrate assessed as fold increase in activity at 1 uM measured every two mins for 60 mins by fluorescence based analysis relative to control. Conditions: filed as activator. In a few lines:
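h20S proteasome 0.002 mg/mL (2.8 nM) in 50 mM Tris/HCl pH 8.0, 2% DMSO final. Suc-LLVY-AMC 100 μM final. Modulators 1.0–50 μM (TAT/6R constructs 0.5–10 μM). AMC fluorescence ex 380/em 460 nm read every 2 min for 60 min at 37 °C. Activity relative to DMSO-treated latent proteasome (100%); ≥3 replicates.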

Data set [15] shares this target. The data set is described as follows: Activation of human erythrocyte-derived 20S proteasome trypsin-like activity using Boc-LRR-AMC as substrate at 1.0 to 50 uM measured every two mins for 60 mins by fluorescence based analysis. Conditions: dose 1-50 µM.
The target is the same in data set [16]. Description: Activation of human erythrocyte-derived 20S proteasome using Dabcyl-EDANS as FRET-type substrate at 1.0 to 50 uM measured every two mins for 60 mins by fluorescence based analysis. Format: cell-based. Conditions: filed as activator, dose 1-50 µM. In a few lines:
(§2)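 Latent human 20S proteasome (0.002 mg/mL, 2.8 nM) in 50 mM Tris/HCl pH 8.0 with 2% DMSO. AMC substrates at 100 μM final (ex 380/em 460 nm); Dabcyl-EDANS at 15 μM final (ex 335/em 493 nm). Modulators at 1.0–50 μM; TAT- or 6R-containing constructs at 0.5–10 μM. Read every 2 min for 60 min at 37 °C. Activity relative to DMSO-treated proteasome (100%). ≥3 independent replicates.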

Data set [17] shares this target. The data set is described as follows: Activation of human erythrocyte-derived 20S proteasome chymotrypsin-like activity using Suc-LLVY-AMC as substrate at 1.0 to 50 uM measured every two mins for 60 mins by fluorescence based analysis. The settings on record: filed as activator, dose 1-50 µM.
For data set [18] the target is unchanged. The data set is described as follows: Activation of human erythrocyte-derived 20S proteasome using Dabcyl-EDANS as FRET-type substrate at higher concentration measured every two mins for 60 mins by fluorescence based analysis. In kind it is cell-based. Conditions: filed as activator. In a few lines:
as §2

Data set [19] shares this target. Description: Activation of human erythrocyte-derived 20S proteasome caspase-like activity using Z-LLE-AMC as substrate at 1.0 to 50 uM measured every two mins for 60 mins by fluorescence based analysis. Conditions: filed as activator, dose 1-50 µM. In short, it runs like this:
as §2

Data set [20] can be described thus: Effect on secondary structure of drug in water at 2 mg/ml assessed as alpha-helical conformation by CD analysis. In kind it is physicochemical. The settings on record: buffer.

As to `C[C@@H](O)[C@H](NC(=O)[C@H](Cc1ccccc1)NC(=O)[C@H](Cc1ccc(O)cc1)NC(=O)CN(CCCCN)C(=O)[C@H](CCCNC(=N)N)NC(=O)[C@H](CCCNC(=N)N)NC(=O)[C@H](CCCNC(=N)N)NC(=O)[C@H](CCNC(=N)N)NC(=O)[C@H](CCCNC(=N)N)NC(=O)[C@@H](N)CCCNC(=N)N)C(=O)NCC(=O)N[C@@H](CO)C(=O)N[C@@H](CCCCN)C(=O)N[C@@H](CC(=O)O)C(=O)N[C@@H](Cc1c[nH]c2ccccc12)C(=O)N[C@@H](CCCNC(=N)N)C(=O)N[C@@H](CO)C(=O)N[C@@H](Cc1ccc(O)cc1)C(=O)N[C@@H](Cc1ccc(O)cc1)C(=O)N[C@@H](CO)C(=O)O`, the outcome in the data set on Hippocampal neuron [1], in the data set on Hippocampal neuron [2], in the data set on Primary cortical neuron and in the data set with Hippocampal neuron [7] was Active. In addition, the results for the Activity result with Hippocampal neuron [3], in the data set on HEK-293T [5] and with HEK-293T [8] were “Dose-dependent-effect”, “Non-toxic” and “Non-toxic”, respectively. Further, the viability at 24 h, 100 µM in data set [4] was around 50%. Further, the remaining at 0.5 h, 200 µM in data set [6] is above 60%. Besides, the permeability result in [9] was “Permeable”.
Consider `C[C@@H](O)[C@H](NC(=O)[C@H](Cc1ccccc1)NC(=O)[C@H](Cc1ccc(O)cc1)NC(=O)CN(CCCCN)C(=O)[C@H](CCCNC(=N)N)NC(=O)[C@H](CCCNC(=N)N)NC(=O)[C@H](CCCNC(=N)N)NC(=O)[C@H](CCC(N)=O)NC(=O)[C@H](CCCNC(=N)N)NC(=O)[C@H](CCCNC(=N)N)NC(=O)[C@H](CCCCN)NC(=O)[C@H](CCCCN)NC(=O)[C@@H](N)CCCNC(=N)N)C(=O)NCC(=O)N[C@@H](CO)C(=O)N[C@@H](CCCCN)C(=O)N[C@@H](CC(=O)O)C(=O)N[C@@H](Cc1c[nH]c2ccccc12)C(=O)N[C@@H](CCCNC(=N)N)C(=O)N[C@@H](CO)C(=O)N[C@@H](Cc1ccc(O)cc1)C(=O)N[C@@H](Cc1ccc(O)cc1)C(=O)N[C@@H](CO)C(=O)O`, for which the result (with Hippocampal neuron [1]; in the data set on Hippocampal neuron [2]; with Primary cortical neuron; in [13]; with Hippocampal neuron [7]) was Active. The fold change (FC) in data set [10] was determined as 4; in data set [14] it was 16. The Activity entry with HEK-293T [5] was “Non-toxic”; in data set [11], above 90%; in data set [12], below 40%; in the data set with HEK-293T [8], “Non-toxic”. Moreover, the remaining at 0.5 h, 200 µM in [6] was above 60%. The permeability entry in data set [9] is on record as “Permeable”.
On to `C[C@@H](O)[C@H](NC(=O)[C@H](Cc1ccccc1)NC(=O)[C@H](Cc1ccc(O)cc1)NC(=O)[C@@H](N)CCCCN)C(=O)NCC(=O)N[C@@H](CO)C(=O)N[C@@H](CCCCN)C(=O)N[C@@H](CC(=O)O)C(=O)N[C@@H](Cc1c[nH]c2ccccc12)C(=O)N(C)[C@@H](CCCNC(=N)N)C(=O)N(C)[C@@H](CO)C(=O)N[C@@H](Cc1ccc(O)cc1)C(=O)N[C@@H](Cc1ccc(O)cc1)C(=O)N[C@@H](CO)C(=O)O` (H-KYFTGSKDW[NMeR][NMeS]YYS-OH), for which the outcome in data set [15] was inactive. Further, the result in data set [16] and in [18] was Active. Further, the Activity result in data set [17] is recorded as “Active; Lower Capacity Of Activation Is Observed”; in data set [19] it was “Moderate_effect”; in data set [20] it was “Active”.
